This is an account of results in ChEMBL document CHEMBL3098016, “Biphenyl derivatives incorporating urea unit as novel VEGFR-2 inhibitors: design, synthesis and biological evaluation” (Bioorg Med Chem, 2014).

Experiment [1] in a line: Antiproliferative activity against human SH-SY5Y cells after 48 hrs by MTT assay. A general note: Formazan colour is commonly taken as a measure of viable cells.
A further experiment has as its system MDA-MB-231. Briefly: Antiproliferative activity against human MDA-MB-231 cells after 48 hrs by MTT assay. As to conditions: MDA-MB-231, 48 h. Type of experiment: functional, cell-based. An outline of the steps: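 Cells in exponential growth plated at 1 × 10⁴ cells/well and incubated 24 h at 37 °C. Compounds were then added at various concentrations for 48 h. MTT (5 mg/mL) was added, followed by 4 h at 37 °C. Supernatant was removed and formazan dissolved in DMSO, with absorbance read at 490 nm. IC50 in µM.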

Experiment [2] in a line: Antiproliferative activity against human SGC7901 cells after 48 hrs by MTT assay. Particulars: SGC-7901, 48 h.
The next experiment relates to LoVo. Briefly: Antiproliferative activity against human LoVo cells after 48 hrs by MTT assay.
The test system of the next experiment is K562. Briefly: Antiproliferative activity against human K562 cells after 48 hrs by MTT assay. Particulars: K562, 48 h.
Experiment [3] addresses Vascular endothelial growth factor receptor 2 (Homo sapiens, UniProt P35968). Briefly: Inhibition of VEGFR2 (unknown origin) after 30 mins by HTRF assay. On the technique in general: In TR-FRET formats the signal depends on donor and acceptor labels being close together.

Vascular endothelial growth factor receptor 2, sequence (P35968 whole entry): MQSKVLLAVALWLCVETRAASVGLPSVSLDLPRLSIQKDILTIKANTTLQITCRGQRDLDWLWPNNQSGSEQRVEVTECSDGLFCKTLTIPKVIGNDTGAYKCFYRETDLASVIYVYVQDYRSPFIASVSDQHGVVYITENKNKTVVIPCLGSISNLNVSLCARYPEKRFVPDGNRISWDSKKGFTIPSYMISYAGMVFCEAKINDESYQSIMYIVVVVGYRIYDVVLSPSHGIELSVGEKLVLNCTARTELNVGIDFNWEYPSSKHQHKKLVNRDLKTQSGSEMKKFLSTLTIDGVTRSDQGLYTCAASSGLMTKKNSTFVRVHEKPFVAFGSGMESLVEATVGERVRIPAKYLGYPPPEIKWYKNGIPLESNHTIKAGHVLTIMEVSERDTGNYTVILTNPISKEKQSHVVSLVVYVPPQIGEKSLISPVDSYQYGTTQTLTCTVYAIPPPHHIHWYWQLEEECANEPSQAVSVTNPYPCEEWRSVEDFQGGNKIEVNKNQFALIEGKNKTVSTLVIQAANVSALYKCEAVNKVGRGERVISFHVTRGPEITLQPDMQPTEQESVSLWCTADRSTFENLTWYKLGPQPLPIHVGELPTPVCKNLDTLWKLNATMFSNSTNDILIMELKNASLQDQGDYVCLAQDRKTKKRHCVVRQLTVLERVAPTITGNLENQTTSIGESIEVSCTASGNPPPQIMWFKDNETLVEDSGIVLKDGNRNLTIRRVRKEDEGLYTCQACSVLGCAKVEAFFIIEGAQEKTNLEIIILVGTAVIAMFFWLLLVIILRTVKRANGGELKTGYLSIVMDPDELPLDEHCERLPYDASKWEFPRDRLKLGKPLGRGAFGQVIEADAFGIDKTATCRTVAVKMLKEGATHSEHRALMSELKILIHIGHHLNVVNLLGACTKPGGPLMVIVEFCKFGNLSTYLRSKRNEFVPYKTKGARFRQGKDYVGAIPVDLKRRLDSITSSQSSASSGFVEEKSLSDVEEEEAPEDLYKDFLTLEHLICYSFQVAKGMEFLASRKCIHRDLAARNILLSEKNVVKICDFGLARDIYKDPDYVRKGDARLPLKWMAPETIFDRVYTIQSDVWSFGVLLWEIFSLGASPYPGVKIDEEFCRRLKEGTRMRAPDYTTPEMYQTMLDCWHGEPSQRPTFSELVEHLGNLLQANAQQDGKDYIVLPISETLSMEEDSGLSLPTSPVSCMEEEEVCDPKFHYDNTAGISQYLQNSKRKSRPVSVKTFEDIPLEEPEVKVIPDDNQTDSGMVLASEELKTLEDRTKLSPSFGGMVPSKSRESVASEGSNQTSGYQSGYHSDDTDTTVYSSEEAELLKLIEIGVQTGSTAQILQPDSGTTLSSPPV

Regarding `CNC(=O)c1cc(Oc2ccc(NC(=O)Nc3ccc(Cl)c(C(F)(F)F)c3)cc2)ccn1` [SORAFENIB], the IC50 worked out at 5.73 µM in experiment [1]; 35 µM in the experiment on MDA-MB-231; 101 µM in experiment [2]; 6.56 µM with LoVo; 0.86 µM in the experiment on K562.
`COc1cc(-c2cc(NC(=O)Nc3ccc(OCCN4CCOCC4)cc3)cc(OC)c2OC)ccc1C(C)=O` registered an IC50 in experiment [3] greater than 0.3 µM.
In turn, `CCN(CC)CCOc1ccc(NC(=O)Nc2cc(OC)c(OC)c(-c3ccc(/C(C)=N/O)c(OC)c3)c2)c(C)c1` gave an IC50 in experiment [3] greater than 0.3 µM.
Regarding `CCN(CC)CCOc1ccc(NC(=O)Nc2cc(OC)c(OC)c(-c3ccc(C(C)=O)c(OC)c3)c2)cc1`, in experiment [3], the 50% inhibitory concentration (IC50) was greater than 0.3 µM.
As to `COc1cc(-c2cc(NC(=O)Nc3cc(OCCN4CCCCC4)ccc3C)cc(OC)c2OC)ccc1C(C)=O`, in experiment [3], the IC50 is greater than 0.3 µM.
With `COc1cc(-c2cc(NC(=O)Nc3ccc(OCCN(C)C)cc3)cc(OC)c2OC)ccc1C(C)=O`, in experiment [3], the IC50 is greater than 0.3 µM.
For the compound `COc1cc(-c2cc(NC(=O)Nc3ccc(OCCCN4CCOCC4)cc3)cc(OC)c2OC)ccc1C(C)=O`, the IC50 in experiment [1] came out at 10.4 µM; in experiment [2], 80.9 µM; with LoVo it was 11.1 µM; in the experiment on K562, 2.23 µM.
The compound `COc1cc(-c2cc(NC(=O)Nc3ccc(OCCN(C)C)cc3C)cc(OC)c2OC)ccc1C(C)=O` came in with an IC50 in experiment [3] greater than 0.3 µM.

For orientation: IC50 means the concentration that inhibits the measured activity by half. High values mean weaker potency in that assay, low ones greater potency in that assay.
